Laboratory results from ChEMBL document CHEMBL5058577, “EUbOPEN Chemogenomics Library 2 (Multiplex)” (2022).

Tested on: Fibroblast
Test: Multiplex assay against human fibroblast
Assay type: toxicity, cell-based
Method in brief: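 On a CQ1 microscope at 37°C and 5% CO2, live cells were imaged after compound addition. They had been stained at seeding with Hoechst33342, BioTracker Green Microtubule Cytoskeleton Dye, MitoTracker Red and Annexin V Alexa Fluor 680. CellPathfinder machine-learning gating assigned cells to Hoechst high-intensity objects or normal cells, normal cells to healthy, pyknosed or fragmented nuclei, and pyknosed cells to mitotic or apoptotic. Tubulin, mitochondrial-mass and membrane-permeability phenotypes are per cents of healthy-nucleus cells.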

[1] = 12 h, 1 µM, compound concentration 1 uM, replicate 1
[2] = 12 h, 1 µM, compound concentration 1 uM, replicate 2
[3] = 12 h, 10 µM, compound concentration 10 uM, replicate 1
[4] = 12 h, 10 µM, compound concentration 10 uM, replicate 2
[5] = 24 h, 1 µM, compound concentration 1 uM, replicate 1
[6] = 24 h, 1 µM, compound concentration 1 uM, replicate 2
[7] = 24 h, 10 µM, compound concentration 10 uM, replicate 1
[8] = 24 h, 10 µM, compound concentration 10 uM, replicate 2
[9] = 48 h, 1 µM, compound concentration 1 uM, replicate 1
[10] = 48 h, 1 µM, compound concentration 1 uM, replicate 2
[11] = 48 h, 10 µM, compound concentration 10 uM, replicate 1
[12] = 48 h, 10 µM, compound concentration 10 uM, replicate 2

With N[C@@]1(C(=O)O)CO[C@H]2[C@H](C(=O)O)[C@H]21 [LY-379268] the “Population Apoptotic (%)” value [1] was 22%, the “Population Fragmented Nuclei (%)” value [1] was 17% and the “Population Healthy Nuclei (%)” value [1] was 70%. For the same molecule, the “Population Hoechst High Intensity Objects (%)” value [1] was 1%, the “Population Membrane Permeable-Phenotype (%)” value [1] was 0% and the “Population Mitochondria Different-Phenotype (%)” value [1] was 2%. The “Population Mitotic Cells (%)” value [1] was 77%, the “Population Normal (%)” value [1] was 98% and the “Population Pyknosed Nuclei (%)” value [1] was 11%. The “Population Tubulin-Different-Phenotype (%)” value [1] was 25%, the “Total Cell Count” value [1] was 156 and the “Population Apoptotic (%)” value [2] was 44%. The “Population Fragmented Nuclei (%)” value [2] was 33%, the “Population Healthy Nuclei (%)” value [2] was 43% and the “Population Hoechst High Intensity Objects (%)” value [2] was 10%. For the same molecule, the “Population Membrane Permeable-Phenotype (%)” value [2] was 5%, the “Population Mitochondria Different-Phenotype (%)” value [2] was 1% and the “Population Mitotic Cells (%)” value [2] was 55%. The “Population Normal (%)” value [2] was 89%, the “Population Pyknosed Nuclei (%)” value [2] was 22% and the “Population Tubulin-Different-Phenotype (%)” value [2] was 45%. For the same molecule, the “Total Cell Count” value [2] was 145, the “Population Apoptotic (%)” value [3] was 29% and the “Population Fragmented Nuclei (%)” value [3] was 15%. For the same molecule, the “Population Healthy Nuclei (%)” value [3] was 69%, the “Population Hoechst High Intensity Objects (%)” value [3] was 3% and the “Population Membrane Permeable-Phenotype (%)” value [3] was 0%. For the same molecule, the “Population Mitochondria Different-Phenotype (%)” value [3] was 3%, the “Population Mitotic Cells (%)” value [3] was 70% and the “Population Normal (%)” value [3] was 96%. The “Population Pyknosed Nuclei (%)” value [3] was 14%, the “Population Tubulin-Different-Phenotype (%)” value [3] was 19% and the “Total Cell Count” value [3] was 187. For the same molecule, the “Population Apoptotic (%)” value [4] was 21%, the “Population Healthy Nuclei (%)” value [4] was 51% and the “Population Membrane Permeable-Phenotype (%)” value [4] was 4%. The “Population Mitochondria Different-Phenotype (%)” value [4] was 1%, the “Population Mitotic Cells (%)” value [4] was 78% and the “Population Pyknosed Nuclei (%)” value [4] was 33%. The “Population Tubulin-Different-Phenotype (%)” value [4] was 47%, the “Total Cell Count” value [4] was 128 and the “Population Apoptotic (%)” value [5] was 36%. For the same molecule, the “Population Fragmented Nuclei (%)” value [5] was 16%, the “Population Healthy Nuclei (%)” value [5] was 70% and the “Population Hoechst High Intensity Objects (%)” value [5] was 0%. For the same molecule, the “Population Membrane Permeable-Phenotype (%)” value [5] was 0%, the “Population Mitochondria Different-Phenotype (%)” value [5] was 5% and the “Population Mitotic Cells (%)” value [5] was 63%. For the same molecule, the “Population Normal (%)” value [5] was 99%, the “Population Pyknosed Nuclei (%)” value [5] was 12% and the “Population Tubulin-Different-Phenotype (%)” value [5] was 23%. The “Total Cell Count” value [5] was 152, the “Population Apoptotic (%)” value [6] was 47% and the “Population Fragmented Nuclei (%)” value [6] was 40%. The “Population Healthy Nuclei (%)” value [6] was 41%, the “Population Hoechst High Intensity Objects (%)” value [6] was 10% and the “Population Membrane Permeable-Phenotype (%)” value [6] was 4%. The “Population Mitochondria Different-Phenotype (%)” value [6] was 10%, the “Population Mitotic Cells (%)” value [6] was 52% and the “Population Normal (%)” value [6] was 89%. For the same molecule, the “Population Pyknosed Nuclei (%)” value [6] was 18%, the “Population Tubulin-Different-Phenotype (%)” value [6] was 60% and the “Total Cell Count” value [6] was 125. For the same molecule, the “Population Apoptotic (%)” value [7] was 66%, the “Population Fragmented Nuclei (%)” value [7] was 14% and the “Population Healthy Nuclei (%)” value [7] was 75%. The “Population Hoechst High Intensity Objects (%)” value [7] was 5%, the “Population Membrane Permeable-Phenotype (%)” value [7] was 0% and the “Population Mitochondria Different-Phenotype (%)” value [7] was 3%. For the same molecule, the “Population Mitotic Cells (%)” value [7] was 33%, the “Population Normal (%)” value [7] was 94% and the “Population Pyknosed Nuclei (%)” value [7] was 10%. For the same molecule, the “Population Tubulin-Different-Phenotype (%)” value [7] was 19%, the “Total Cell Count” value [7] was 189 and the “Population Apoptotic (%)” value [8] was 22%. The “Population Fragmented Nuclei (%)” value [8] was 17%, the “Population Healthy Nuclei (%)” value [8] was 53% and the “Population Hoechst High Intensity Objects (%)” value [8] was 6%. For the same molecule, the “Population Membrane Permeable-Phenotype (%)” value [8] was 2%, the “Population Mitochondria Different-Phenotype (%)” value [8] was 0% and the “Population Mitotic Cells (%)” value [8] was 77%. The “Population Normal (%)” value [8] was 93%, the “Population Pyknosed Nuclei (%)” value [8] was 28% and the “Population Tubulin-Different-Phenotype (%)” value [8] was 44%. The “Total Cell Count” value [8] was 133, the “Population Apoptotic (%)” value [9] was 76% and the “Population Fragmented Nuclei (%)” value [9] was 22%. The “Population Healthy Nuclei (%)” value [9] was 68%, the “Population Hoechst High Intensity Objects (%)” value [9] was 3% and the “Population Membrane Permeable-Phenotype (%)” value [9] was 0%. The “Population Mitochondria Different-Phenotype (%)” value [9] was 5%, the “Population Mitotic Cells (%)” value [9] was 23% and the “Population Normal (%)” value [9] was 96%. For the same molecule, the “Population Pyknosed Nuclei (%)” value [9] was 8%, the “Population Tubulin-Different-Phenotype (%)” value [9] was 26% and the “Total Cell Count” value [9] was 156. For the same molecule, the “Population Apoptotic (%)” value [10] was 50%, the “Population Fragmented Nuclei (%)” value [10] was 33% and the “Population Healthy Nuclei (%)” value [10] was 55%. For the same molecule, the “Population Hoechst High Intensity Objects (%)” value [10] was 11%, the “Population Membrane Permeable-Phenotype (%)” value [10] was 4% and the “Population Mitochondria Different-Phenotype (%)” value [10] was 7%. For the same molecule, the “Population Mitotic Cells (%)” value [10] was 50%, the “Population Normal (%)” value [10] was 88% and the “Population Pyknosed Nuclei (%)” value [10] was 11%. For the same molecule, the “Population Tubulin-Different-Phenotype (%)” value [10] was 59%, the “Total Cell Count” value [10] was 136 and the “Population Apoptotic (%)” value [11] was 62%. The “Population Fragmented Nuclei (%)” value [11] was 14%, the “Population Healthy Nuclei (%)” value [11] was 72% and the “Population Hoechst High Intensity Objects (%)” value [11] was 1%. The “Population Membrane Permeable-Phenotype (%)” value [11] was 0%, the “Population Mitochondria Different-Phenotype (%)” value [11] was 0% and the “Population Mitotic Cells (%)” value [11] was 37%. For the same molecule, the “Population Normal (%)” value [11] was 98%, the “Population Pyknosed Nuclei (%)” value [11] was 13% and the “Population Tubulin-Different-Phenotype (%)” value [11] was 19%. The “Total Cell Count” value [11] was 179, the “Population Apoptotic (%)” value [12] was 42% and the “Population Fragmented Nuclei (%)” value [12] was 27%. The “Population Healthy Nuclei (%)” value [12] was 56%, the “Population Hoechst High Intensity Objects (%)” value [12] was 7% and the “Population Membrane Permeable-Phenotype (%)” value [12] was 10%. The “Population Mitochondria Different-Phenotype (%)” value [12] was 5%, the “Population Mitotic Cells (%)” value [12] was 57% and the “Population Normal (%)” value [12] was 92%. For the same molecule, the “Population Pyknosed Nuclei (%)” value [12] was 16%, the “Population Tubulin-Different-Phenotype (%)” value [12] was 47% and the “Total Cell Count” value [12] was 140.
